Bioassay records (PubChem BioAssay)
This is a sample that favours compounds with a hit; in the whole collection about 3.3% have one here.
M18AAP inhibitor = blocks P. falciparum M18 aspartyl aminopeptidase. recombinant PfM18AAP, H-Glu-NHMec fluorogenic cleavage. inhibition, % at 7.35 µM. 290,000 tested, 1.2% active. AID 1822;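 active = inhibition above the campaign mean inhibition over all tested compounds plus 3 SD, cut at about 28% in these data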;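 note: 0% = plate median of test compound wells and 100% = 2 mM ZnCl2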
CendR NRP1 mod = alters CendR peptide binding to human NRP-1. O14786. FAM-RPARPAR peptide binding to NRP-1, fluorescence polarization. inhibition, % at 25 µM. 360,000 tested, 0.85% active;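 active = inhibition or corrected inhibition above about 18%, plus a signal ratio from 0.5 to 1.5, limit read from the data, passing the limit was not always enough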
HTR2A ag = mouse HTR2A agonism via beta-arrestin recruitment | CHO-K1 mHTR2A beta-arrestin complementation, luminescence; percent of 30 µM serotonin response | activation, % at 7.6 µM | 360,000 tested, 0.66% active;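 active = activation above a run cutoff, the mean activation of all tested compounds plus 3 SD, cut at about 14% in these data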;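 note: 0% = plate median of compound wells and 100% = 30 µM serotonin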
Target sequence (P35363 whole entry, looked up): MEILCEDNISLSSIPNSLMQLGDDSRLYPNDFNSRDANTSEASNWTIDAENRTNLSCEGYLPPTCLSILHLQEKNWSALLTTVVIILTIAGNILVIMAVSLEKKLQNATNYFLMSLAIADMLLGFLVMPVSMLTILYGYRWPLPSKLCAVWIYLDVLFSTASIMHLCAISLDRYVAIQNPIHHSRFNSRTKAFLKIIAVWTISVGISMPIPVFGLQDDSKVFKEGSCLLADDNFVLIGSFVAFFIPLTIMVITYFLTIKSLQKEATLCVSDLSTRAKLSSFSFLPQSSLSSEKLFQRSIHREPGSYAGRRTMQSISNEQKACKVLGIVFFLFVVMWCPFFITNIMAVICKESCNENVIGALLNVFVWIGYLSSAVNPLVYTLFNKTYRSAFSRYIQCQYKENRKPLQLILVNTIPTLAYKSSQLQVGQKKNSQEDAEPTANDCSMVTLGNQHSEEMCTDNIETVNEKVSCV
Arrestin-AP2 inh = human beta-arrestin and AP2 interaction inhibition; FITC-arrestin peptide / GST-AP2 beads, flow cytometry; AP2 beta2 appendage carries R879A mutation; inhibition, % at 10 µM; 340,000 tested, 0.31% active;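 active = inhibition above a set limit, near 3 SD of compounds lacking own fluorescence, cut at about 54% in these data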;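 note: plate controls were DMSO wells for no effect and 5 µM unlabelled arrestin peptide for full effect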
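Test system: GST-tagged AP2 beta2-adaptin appendage (R879A) on 4 µm glutathione beads; also added: fluorescein-tagged arrestin peptide at 50 nM final; timing: 12 min plus 1 h, RT; signal: flow cytometry, FL1 (488/535 nm); read-out: percent drop in bead-associated FITC signal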
Lipid droplet = modulators of hepatic lipid droplet formation; AML12 mouse hepatocytes, oleate lipid droplets, BODIPY imaging; inhibition, % at 6.5 µM; 240,000 tested, 0.4% active; AID 1656;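 active = lipid droplet intensity inhibited by at least 50%, with more than 500 cells counted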
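Test system: AML12 hepatocytes (mouse); reagent: oleate loading, 100 µM; dosing: one dose, 6.5 µM compound; incubation: overnight exposure; signal: fluorescence imaging, 20x objective, two fields per well; read-out basis: % inhibition of corrected integrated BODIPY droplet signal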
HGIII-sPLA2 inh = Blocks human group III sPLA2 activity; inhibition, % at 12.2 µM; AID 743126; Q9NZ20; 370,000 tested, 0.56% active; QFRET BODIPY PC-A2 liposome hydrolysis, fluorescence;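 active = inhibition above mean plus 3 SD of compounds lying within the high and low control bounds, cut at about 19% in these data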;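 note: 0% = median of test compound wells and 100% = no enzyme DMSO wells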
sPLA2 confirm = human GIII-sPLA2 inhibition, confirmation | shares compounds with HGIII-sPLA2 inh | recombinant hGIII-sPLA2, BODIPY PC-A2 QFRET fluorescence | inhibition, % at 12.2 µM | 2,000 tested, 34% active | AID 743280;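 active = mean inhibition across triplicates above the hit cutoff set in the earlier primary screen, cut at about 19% in these data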;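 note: 0% = enzyme with DMSO and 100% = DMSO wells lacking enzyme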
535nm interf = counter-screen for HGIII-sPLA2 inhibitors: 535nm fluorescence interference; shares compounds with HGIII-sPLA2 inh; AID 743282; 2,000 tested, 8.5% active; BODIPY FL product fluorescence interference, QFRET; inhibition, % at 12.2 µM;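 active = average inhibition above the solvent-only control mean plus 3 SD, cut at about 6% in these data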;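 note: 0% = DMSO with substrate plus product and 100% = DMSO with substrate alone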
535nm interf DR = interferes with 535nm fluorescence in dose response counter-screen; AID 743455; BODIPY FL product fluorescence interference, cell-free; shares compounds with HGIII-sPLA2 inh; 240 tested, under 10 active; IC50, µM;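 active = IC50 at or below 10 µM; inactive = IC50 above 10 µM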
The depositor's hits bear a star; nt = no result given.

SMILES	M18AAP inhibitor	CendR NRP1 mod	HTR2A ag	Arrestin-AP2 inh	Lipid droplet	HGIII-sPLA2 inh	sPLA2 confirm	535nm interf	others
Cc1ccc(C)c(OCCCCN2CCCCC2)c1	-4	6	-6	-12	-6	21*	-3	-26
Cc1cc(N2CCOCC2)nc2ccc(Cl)cc12	13	6	0	2	nt	5	nt	nt
O=[N+]([O-])c1ccc(Cl)cc1N/N=C/c1ccncc1	-5	-2	3	48	-2	20*	9	1
CCOc1ccc(NC(=O)CSc2ccc(-c3ccccn3)nn2)cc1	8	3	-2	-3	-22	19*	-5	-22
COC(=O)[C@H](CC(C)C)N(CCCc1cn(Cc2ccccc2)nn1)S(=O)(=O)c1ccccc1Br	nt	nt	nt	nt	nt	-26	nt	nt
O=C(Cc1noc2ccccc12)NNC(=S)Nc1ccc(Cl)cc1	26	0	-6	-2	14	29*	26*	1
O=C(NC1CCCCN(Cc2cccc(Cl)c2)C1=O)c1ccc(F)c(F)c1 (configuration not stated)	nt	nt	nt	nt	nt	7	nt	nt
CC(=O)Nc1ccc(-c2ccnc3c2CC(C)(C(=O)NC(C)C)O3)cc1 (configuration not stated)	nt	2	0	nt	nt	21*	2	-9
CCc1ccc(Nc2n[n+](-c3ccccc3)c(-c3ccc(N(CC)CC)cc3)s2)cc1	6	150	-9	-1	-47	23*	-22	-50
CCCCNc1nc2c(S(=O)(=O)c3ccccc3)nnn2c2ccccc12	-2	2	0	2	-19	20*	4	-6
N#CC1=C(N)SC(N)=C(C#N)C1CCc1ccccc1	9	126	7	6	5	-26	nt	nt
CCc1cc(C(=O)NC(C)C2CCCO2)cs1 (configuration not stated)	0	2	4	0	-8	6	nt	nt
Cc1ccc(S(=O)(=O)CC(=O)NCc2ccccc2)cc1	9	-6	-5	0	14	0	nt	nt
CCCCCCCCN1C(=O)[C@H](CC(=O)NCCc2ccccc2OC)C[C@@]2(C(=O)OC)CC(C)(C)CC=C12	nt	3	0	nt	nt	-2	nt	nt
CCN(CC)C(=O)c1ccc2sc([C@H]3C[C@H](O)[C@@H](CO)O3)nc2c1	nt	-14	-3	nt	nt	22*	4	-6
Cc1ccc(S(=O)(=O)N2CCCC(C(=O)NCC3CCCO3)C2)cc1 (configuration not stated)	-6	10	3	-5	-9	-2	nt	nt
COc1ccc(C(=O)NC(=S)NNC(=O)c2cnccn2)cc1	0	7	5	10	0	4	nt	nt
CCC(=O)NC(=S)Nc1ccc(-c2nc3ccc(C)cc3s2)cc1	-5	0	-2	1	2	19*	0	-8
Cc1ccc(Nc2n[nH]c(=S)s2)cc1	nt	3	-4	nt	nt	24*	34*	0	535nm interf DR=>122
CCOC(=O)Cc1nnc(NC(=O)c2ccccc2OCC)s1	3	6	1	1	-1	-37	nt	nt
O=C(O)CCN1C(=O)c2ccccc2Sc2ncccc21	-2	6	-1	37	nt	23*	0	-2
COc1ccc(NC(=O)C(c2ccc(C#N)cc2)n2c(=O)c(-c3cc4ccccc4[nH]3)nc3ccccc32)cc1 (configuration not stated)	nt	2	3	nt	nt	-3	nt	nt
CSc1ccccc1NC(=O)CN(Cc1ccccc1)S(C)(=O)=O	-7	-3	2	14	37	-5	nt	nt
CC(C)(C)c1csc(NNC(=O)c2ccc(Cl)cc2)n1	13	9	7	0	1	34*	45*	4	535nm interf DR=>122
O=C(CN1C(=O)/C(=C/c2ccccc2)SC1=S)NNC(=O)c1ccccc1O	9	-22	1	-7	2	20*	15	-4
